Results as given in ChEMBL document CHEMBL2163256, “6-(methylamino)hexane-1,2,3,4,5-pentanol 4-(((1S,2S)-1-hydroxy-2,3-dihydro-1H,1'H-[2,2-biinden]-2-yl)methyl)benzoate (PH46A): a novel small molecule with efficacy in murine models of colitis” (J Med Chem, 2012).
Calls of active or inactive are those of the source. No cut-off for these calls is given here.

Key:
Mus musculus [1] = assay: Antiinflammatory activity against DSS-induced colitis BALB/c mouse model assessed as increase in colon lenght at 30 mg/kg, po qd for 7 days relative to vehicle-treated control; format: functional, organism-based; set-up: dose 30 mg/kg
Outline: (§1)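 Female SPF BALB/c mice, 6−8 weeks old; colitis induced by 5% DSS in tap drinking water (renewed every second day) for 7 days. Daily oral dosing for 7 days as suspension/solution in 0.5% carboxymethyl cellulose/2% Tween 80. Daily body weight; DAI per mouse each day from weight loss, occult blood and stool consistency; colon length at autopsy. Mean ± SEM, n = 6−7.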

Mus musculus [2] = assay: Toxicity in DSS-induced colitis BALB/c mouse model assessed as overt reactions at 30 mg/kg, po qd for 7 days relative to vehicle-treated control; format: organism-based; set-up: dose 30 mg/kg, route oral; details: in vivo, 168 h
Mus musculus [3] = assay: Antiinflammatory activity against DSS-induced colitis BALB/c mouse model assessed as decrease in disease activity index at 30 mg/kg, po qd for 7 days relative to vehicle-treated control; format: functional, organism-based; set-up: dose 30 mg/kg; outline: as §1
Mus musculus [4] = assay: Antiinflammatory activity against DSS-induced colitis BALB/c mouse model assessed as decrease in disease activity index at 30 mg/kg, po qd for 7 days measured on day 6 relative to vehicle-treated control; format: functional, organism-based; set-up: dose 30 mg/kg; outline: as §1
Mus musculus [5] = assay: Antiinflammatory activity in IL-10 -/- BALB/c mouse assessed as prevention of rectal bleeding at 300 mg/kg, po administered as divided dose 3 times a week for 9 weeks relative to vehicle-treated control; format: functional, organism-based; set-up: dose 300 mg/kg
Outline: (§2)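 IL-10−/− BALB/c-background mice, bred SPF, treated from 6−8 weeks of age by oral gavage of 300 mg/kg/week in distilled water (vehicle), Mon/Wed/Fri, for 9 weeks. Weight, rectal bleeding and prolapse monitored. At 9 weeks serum SAA was measured by sandwich ELISA. Proximal colon (1 cm) was fixed, H&E-stained and scored blinded by two observers (maximum 4). n = 9 vehicle, 11 treated; Student's t test.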

Mus musculus [6] = assay: Antiinflammatory activity against DSS-induced colitis BALB/c mouse model assessed as increase in colon lenght at 10 mg/kg, po qd for 7 days relative to vehicle-treated control; format: functional, organism-based; set-up: dose 10 mg/kg; outline: as §1
Mus musculus [7] = assay: Antiinflammatory activity against DSS-induced colitis BALB/c mouse model assessed as reduction in IL6 level at 30 mg/kg, po qd for 7 days measured on day 7 relative to vehicle-treated control; format: functional, organism-based; set-up: dose 30 mg/kg
Outline: (§3)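 DSS colitis in female BALB/c mice (5% DSS in drinking water, 7 days, daily oral dosing). At autopsy, colon remaining after histology sampling snap-frozen, stored at −20 °C, thawed, contents removed, chopped and homogenized; supernatant protein determined. IL1b, IL6 and TNFα in colon supernatant by sandwich ELISA, expressed as ng/mg. Mean ± SEM, n = 6−7.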

Mus musculus [8] = assay: Antiinflammatory activity against DSS-induced colitis BALB/c mouse model assessed as decrease in disease activity index at 10 mg/kg, po qd for 7 days relative to vehicle-treated control; format: functional, organism-based; set-up: dose 10 mg/kg; outline: as §1
Mus musculus [9] = assay: Antiinflammatory activity against DSS-induced colitis BALB/c mouse model assessed as reduction in IL1b level at 30 mg/kg, po qd for 7 days measured on day 7 relative to vehicle-treated control; format: functional, organism-based; set-up: dose 30 mg/kg; outline: as §3
Mus musculus [10] = assay: Antiinflammatory activity against po dosed DSS-induced colitis BALB/c mouse model assessed as decrease in disease activity index administered daily once for 7 days measured on day 7 relative to vehicle-treated control; format: functional, organism-based; outline: as §1
Mus musculus [11] = assay: Antiinflammatory activity against DSS-induced colitis BALB/c mouse model assessed as prevention of body weight loss at 10 mg/kg, po qd for 7 days relative to vehicle-treated control; format: functional, organism-based; set-up: dose 10 mg/kg; outline: as §1
Mus musculus [12] = assay: Antiinflammatory activity against po dosed DSS-induced colitis BALB/c mouse model assessed as reduction in IL1b level administered daily once for 7 days measured on day 7 relative to vehicle-treated control; format: functional, organism-based; outline: as §3
Mus musculus [13] = assay: Antiinflammatory activity against po dosed DSS-induced colitis BALB/c mouse model assessed as reduction in IL6 level administered daily once for 7 days measured on day 7 relative to vehicle-treated control; format: functional, organism-based; outline: as §3
Mus musculus [14] = assay: Antiinflammatory activity against po dosed DSS-induced colitis BALB/c mouse model assessed as reduction in TNFalpha level administered daily once for 7 days measured on day 7 relative to vehicle-treated control; format: functional, organism-based; outline: as §3
Mus musculus [15] = assay: Antiinflammatory activity against po dosed DSS-induced colitis BALB/c mouse model assessed as reduction in histological colon damage score administered daily once for 7 days measured on day 7; format: functional, organism-based
Outline: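 After 7 days of 5% DSS with daily oral dosing, about 1 cm distal colon was fixed in 10% formaldehyde-saline, paraffin-embedded, cut into 5 μm serial sections and H&E-stained. Scoring covered cell infiltration (0−3) and extent of injury (0−3), done blinded by two independent observers.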

Mus musculus [16] = assay: Antiinflammatory activity in IL-10 -/- BALB/c mouse assessed as prevention of rectal prolapse at 300 mg/kg, po administered as divided dose 3 times a week for 9 weeks relative to vehicle-treated control; format: functional, organism-based; set-up: dose 300 mg/kg; outline: as §2
Mus musculus [17] = assay: Antiinflammatory activity in IL-10 -/- BALB/c mouse assessed as reduction in histological colon damage score at 300 mg/kg, po administered as divided dose 3 times a week for 9 weeks relative to vehicle-treated control; format: functional, organism-based; set-up: dose 300 mg/kg; outline: as §2
Mus musculus [18] = assay: Antiinflammatory activity against DSS-induced colitis BALB/c mouse model assessed as reduction in TNFalpha level at 30 mg/kg, po qd for 7 days measured on day 7 relative to vehicle-treated control; format: functional, organism-based; set-up: dose 30 mg/kg; outline: as §3
Mus musculus [19] = assay: Antiinflammatory activity against po dosed DSS-induced colitis BALB/c mouse model assessed as reduction in shortening of colon administered daily once for 7 days measured on day 7 relative to vehicle-treated control; format: functional, organism-based; outline: as §1
Mus musculus [20] = assay: Antiinflammatory activity in IL-10 -/- BALB/c mouse assessed as prevention of weight loss at 300 mg/kg, po administered as divided dose 3 times a week for 9 weeks relative to vehicle-treated control; format: functional, organism-based; set-up: dose 300 mg/kg; outline: as §2

O=C(O)c1ccc(C[C@@]2(C3=Cc4ccccc4C3)Cc3ccccc3[C@@H]2O)cc1
Activity (Mus musculus [1]): Active
Activity (Mus musculus [2]): Non-toxic
Activity (Mus musculus [3]): inactive

O=C(O)c1ccc(C[C@]2(C3=Cc4ccccc4C3)Cc3ccccc3[C@@H]2O)cc1
Activity (Mus musculus [1]): Active
Activity (Mus musculus [4]): inactive
Activity (Mus musculus [2]): Non-toxic
Activity (Mus musculus [3]): Active

O=C(O)c1ccc(C[C@@]2(C3=Cc4ccccc4C3)Cc3ccccc3[C@H]2O)cc1 [listing 1 of 2 here]
Activity (Mus musculus [2]): Non-toxic

O=C(O)c1ccc(C[C@@]2(C3=Cc4ccccc4C3)Cc3ccccc3[C@H]2O)cc1 [listing 2 of 2 here]
Activity (Mus musculus [5]): inactive
Activity (Mus musculus [6]): Active
Activity (Mus musculus [1]): Active
Activity (Mus musculus [7]): Active
Activity (Mus musculus [8]): Active
Activity (Mus musculus [9]): Active
Activity (Mus musculus [10]): Dose-dependent effect
Activity (Mus musculus [3]): Active
Activity (Mus musculus [11]): Active
Activity (Mus musculus [12]): Dose-dependent effect
Activity (Mus musculus [13]): Dose-dependent effect
Activity (Mus musculus [14]): Dose-dependent effect
Activity (Mus musculus [15]): Dose-dependent effect
Activity (Mus musculus [16]): inactive
Activity (Mus musculus [17]): Active
Activity (Mus musculus [18]): Active
Activity (Mus musculus [19]): Dose-dependent effect
Activity (Mus musculus [20]): inactive
